From PubChem BioAssay
Rows were chosen to be rich in hits. Some 2.2% of all compounds tested hit in one or more screens of this group.
IMP-1 inh = inhibitors of Pseudomonas aeruginosa IMP-1 metallo-beta-lactamase. actives 0.45% (n = 290,000). purified IMP-1, nitrocefin hydrolysis, epi-absorbance fluorescence. inhibition, % at 5.6 µM;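 active means inhibition above the mean plus 3 SD of all compounds in the same screening run, cut at about 4.5% in these data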;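 further: 0% = IMP-1 with DMSO and 100% = DMSO wells lacking enzyme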
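System: purified IMP-1; amount: IMP-1 0.2 nM before substrate addition; compound: single dose, 5.6 µM; times: 25 °C, 15 min preincubation, 25 min reaction; signal: Epi-absorbance via hydrolysed-nitrocefin quenching of white-plate fluorescence, 480/530 nm, EDTA stop; benchmarks: DMSO with and without IMP-1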
PHOSPHO1 inh = PHOSPHO1 (human) inhibition | recombinant PHOSPHO1, absorbance phosphatase assay | Q8TCT1 | inhibition, % at 13.3 µM | actives 1.1% (n = 290,000); in the data active means inhibition above about 60%
Target sequence (Q8TCT1 whole entry, looked up): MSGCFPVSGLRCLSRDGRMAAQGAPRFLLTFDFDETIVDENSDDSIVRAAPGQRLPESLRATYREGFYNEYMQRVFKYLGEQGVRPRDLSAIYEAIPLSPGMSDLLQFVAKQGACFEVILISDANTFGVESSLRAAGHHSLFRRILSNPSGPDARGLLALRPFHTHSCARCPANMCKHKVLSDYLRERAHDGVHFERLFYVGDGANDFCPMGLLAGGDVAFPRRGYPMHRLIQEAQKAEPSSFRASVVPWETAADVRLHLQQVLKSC
Yeast superoxide = lowers age-related superoxide in aged yeast cells; actives 0.18% (n = 330,000); superoxide response (% of plate mean), % at 10 µM; S. cerevisiae aged cells, superoxide DHE fluorescence; stronger effect = lower value;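 active means superoxide response under a set limit, about three screen SD below normal, cut at about 65% in these data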;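 further: yeast aged for seven days with compound at 30 °C before DHE staining; 100% = average MFI of all compound-treated wells on the plate with controls excluded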
VIM-2 inh = inhibitors of Pseudomonas aeruginosa VIM-2 metallo-beta-lactamase. purified VIM-2, nitrocefin hydrolysis, epi-absorbance fluorescence. inhibition, % at 5.6 µM. actives 0.89% (n = 290,000);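 active means inhibition above the mean of all tested compounds plus 3 SD, cutoff set per screening run, cut at about 7.5% in these data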;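 further: red hydrolysis product quenches plate fluorescence so inhibitors raise well fluorescence; 0% = enzyme with DMSO and 100% = DMSO without enzyme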
PvdQ inh = blocks Pseudomonas aeruginosa PvdQ acylase activity; purified PvdQ acylase, fluorescence plate reader; actives 0.063% (n = 340,000); inhibition, % at 10 µM; in the data active means inhibition above about 30%, passing the limit was not always enough;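 further: 0% = vehicle neutral wells and 100% = reference inhibitor wells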
An asterisk follows results filed as active; x = not tested or not shown.

SMILES	IMP-1 inh	PHOSPHO1 inh	Yeast superoxide	VIM-2 inh	PvdQ inh
CN1CCN(S(=O)(=O)c2ccc(NC(=S)NC(=O)c3ccc(Cl)cc3)cc2)CC1	-2	50	x	27*	-4
CCOc1ccc(CCNC(=O)c2cc([N+](=O)[O-])ccc2N2CCOCC2)cc1OCC	-5	63*	98	-5	-8
Cc1ccc(NCC(=O)c2ccc(C)cc2)cc1	36*	9	92	6	-14
CC(C)(C)NC(=O)NC(=O)CSc1n[nH]c(-c2ccccc2Br)n1	-1	63*	103	-1	-5
Cn1ncc(Cl)c1C(=O)N1CCN(S(=O)(=O)c2ccc(Cl)s2)CC1	-2	x	99	-3	-6
CSc1ccc(CN2CCC(O)CC2)cc1	-1	x	x	-2	x
O=C1c2ccccc2-c2cccc(C(=O)N3CCN(C(=O)c4ccccc4)CC3)c21	-1	60*	99	-1	-10
CCN1CCN(c2nnc(-c3ccc(F)cc3)c3ccccc23)CC1	-2	16	101	1	7
COc1ccc(-c2nc3ccccc3nc2-c2ccc(OC)c(OC)c2)cc1OC	-1	19	105	-1	-8
CS(=O)(=O)Nc1nnc(Cc2ccccc2)s1	-3	-13	92	-4	-14
COC(=O)C1=C(C)N(CCCCCC(=O)O)C(=O)NC1c1ccccc1 (stereo not drawn)	x	x	100	x	2
COc1ccc(CC(=O)NNC(=S)Nc2ccccc2)cc1Br	-4	93*	79	-3	-1
CC(C)Cc1nnc(NC(=O)CCS(=O)(=O)c2ccc(Cl)cc2)s1	-2	24	100	8.7*	-19
COc1ccc(/C(C#N)=C/c2cccnc2)cc1	-1	32	x	-2	74*
COC(=O)C1=CN(c2ccc(F)cc2)C=C(C(=O)OC)C1c1ccc(O)cc1	-3	7	93	-2	0
Cc1ccc(S(=O)(=O)N2CCOCC2)cc1NC(=O)COc1ccccc1Cc1ccccc1	x	x	115	x	-10
CCC(=O)N/C(N)=N/c1nc(C)c2cc(C)c(C)cc2n1	-1	-1	120	10*	x
CCCCCn1c(SCCN2CCOCC2)nc2c1c(=O)[nH]c(=O)n2C	-1	69*	107	0	3
O=C(CSc1nc2ccccc2s1)CSc1nc2ccccc2s1	-1	60*	107	-4	-15
CCCCNC(=O)N1CCCN(c2ccc(C#N)cn2)CC1	0	19	110	-2	-10
O=C(COc1ccc2c3c(c(=O)oc2c1)CCCC3)N[C@@H](Cc1ccccc1)C(=O)O	-2	14	109	0	9
CCOC(=O)c1[nH]c(C)c(C(=O)O)c1C	-3	20	x	-2	x
Cc1ccc(NC(=O)c2cc(F)c(F)cc2Cl)nc1	-1	37	100	-2	-5
CCN(CC)S(=O)(=O)c1cccc(C(=O)OCC(=O)c2ccc3c(c2)OCCO3)c1	-1	-27	99	-2	-15
O=C(Cc1cccs1)NCc1cccs1	-5	15	118	-3	-8
SMILES	IMP-1 inh	PHOSPHO1 inh	Yeast superoxide	VIM-2 inh	PvdQ inh
CC(C)(c1ccc(O)c([N+](=O)[O-])c1)c1ccc(O)c([N+](=O)[O-])c1	x	x	x	x	-6
CNc1ccc(Br)cc(C(=O)/C=C/c2cccc(OC)c2OC)c1=O	6.5*	-23	96	1	20
COc1cccc(/C=N/N(C)C2=NS(=O)(=O)c3ccccc32)c1O	-2	x	97	9.5*	-11
O=C(NNC(=S)Nc1ccc(C(=O)O)c(O)c1)c1ccncc1	x	x	x	x	-9
COC(=O)c1c(NC(=O)Cc2cccs2)sc2c1CCCC2	4.5*	7	105	1	8
CC1(C)CCCC2=C1CC1C(=O)N(O)C(=O)C1C2 (stereo not drawn)	1	-9	97	2	13
c1ccc(Cc2nnc3sc(-c4ccccn4)nn23)cc1	-6	66*	98	-1	-2
CN(C)c1ccc(/C=C/C(=O)c2ccccc2O)cc1	6.0*	-24	104	0	-10
